Common to all, as to details: stereoisomer not certain
In one test the target is T1, OR51L1 (Homo sapiens) (UniProt Q8NGJ5).
T1 sequence (whole entry): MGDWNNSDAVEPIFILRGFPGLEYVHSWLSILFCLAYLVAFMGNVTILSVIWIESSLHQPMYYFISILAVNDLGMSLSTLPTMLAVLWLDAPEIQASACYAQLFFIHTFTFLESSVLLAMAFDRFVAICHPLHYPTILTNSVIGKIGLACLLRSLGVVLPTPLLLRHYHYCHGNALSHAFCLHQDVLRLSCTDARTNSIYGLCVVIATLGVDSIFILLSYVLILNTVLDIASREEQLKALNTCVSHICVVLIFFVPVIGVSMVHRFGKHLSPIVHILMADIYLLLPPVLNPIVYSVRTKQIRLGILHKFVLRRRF
The essentials:
(§1)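 Assay methods differ from source to source, frequently being transient luciferase assays in mammalian cell lines. For each receptor–molecule pair, the label responsive (active) applies when the original authors judged the measured signal statistically different from baseline, and non-responsive (inactive) applies otherwise.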

Another test addresses T2, OR51I2 (Homo sapiens) (UniProt Q9H344).
T2 sequence (whole entry): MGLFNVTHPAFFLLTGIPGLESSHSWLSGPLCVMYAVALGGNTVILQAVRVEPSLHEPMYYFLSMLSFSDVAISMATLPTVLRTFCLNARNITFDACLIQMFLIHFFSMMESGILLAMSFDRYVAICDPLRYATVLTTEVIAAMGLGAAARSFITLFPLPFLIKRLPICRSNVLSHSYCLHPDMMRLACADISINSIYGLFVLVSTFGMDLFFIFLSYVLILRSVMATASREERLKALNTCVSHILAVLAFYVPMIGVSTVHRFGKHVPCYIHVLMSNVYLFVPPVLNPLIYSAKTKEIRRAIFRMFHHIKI
The essentials:
as §1

The target in the next test is T3, OR51J1 (Homo sapiens) (UniProt Q9H342).
T3 sequence (whole entry): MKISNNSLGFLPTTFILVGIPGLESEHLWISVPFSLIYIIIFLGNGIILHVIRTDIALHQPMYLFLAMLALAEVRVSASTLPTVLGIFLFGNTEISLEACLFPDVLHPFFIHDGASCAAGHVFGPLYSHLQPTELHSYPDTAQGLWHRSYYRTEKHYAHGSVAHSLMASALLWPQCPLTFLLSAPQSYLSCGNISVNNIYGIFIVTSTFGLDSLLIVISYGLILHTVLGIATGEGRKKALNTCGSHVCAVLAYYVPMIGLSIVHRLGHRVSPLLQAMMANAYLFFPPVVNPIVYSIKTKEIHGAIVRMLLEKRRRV
Summed up: as §1

The target of a further test is T4, OR51M1 (Homo sapiens) (UniProt Q9H341).
T4 sequence (whole entry): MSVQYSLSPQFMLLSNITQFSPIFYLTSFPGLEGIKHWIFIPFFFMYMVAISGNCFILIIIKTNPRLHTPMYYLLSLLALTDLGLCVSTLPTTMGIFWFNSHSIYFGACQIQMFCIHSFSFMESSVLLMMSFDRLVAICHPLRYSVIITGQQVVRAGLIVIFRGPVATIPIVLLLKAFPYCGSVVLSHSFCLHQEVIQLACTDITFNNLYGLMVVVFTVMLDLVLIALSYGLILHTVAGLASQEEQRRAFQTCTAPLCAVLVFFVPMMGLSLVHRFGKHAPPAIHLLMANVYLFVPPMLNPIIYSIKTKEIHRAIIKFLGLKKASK
The essentials:
as §1

Another test addresses T5, OR51Q1 (Homo sapiens) (UniProt Q8NH59).
T5 sequence (whole entry): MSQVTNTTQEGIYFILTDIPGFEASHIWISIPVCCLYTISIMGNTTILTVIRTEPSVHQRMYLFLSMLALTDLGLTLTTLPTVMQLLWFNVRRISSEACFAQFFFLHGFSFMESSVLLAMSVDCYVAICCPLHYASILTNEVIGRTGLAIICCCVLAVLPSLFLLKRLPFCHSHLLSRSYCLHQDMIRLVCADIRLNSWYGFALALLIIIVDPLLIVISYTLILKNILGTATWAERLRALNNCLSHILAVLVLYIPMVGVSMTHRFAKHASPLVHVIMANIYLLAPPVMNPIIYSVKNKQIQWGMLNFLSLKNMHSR
Summed up:
as §1

The target of the next test is T6, OR51S1 (Homo sapiens) (UniProt Q8NGJ8).
T6 sequence (whole entry): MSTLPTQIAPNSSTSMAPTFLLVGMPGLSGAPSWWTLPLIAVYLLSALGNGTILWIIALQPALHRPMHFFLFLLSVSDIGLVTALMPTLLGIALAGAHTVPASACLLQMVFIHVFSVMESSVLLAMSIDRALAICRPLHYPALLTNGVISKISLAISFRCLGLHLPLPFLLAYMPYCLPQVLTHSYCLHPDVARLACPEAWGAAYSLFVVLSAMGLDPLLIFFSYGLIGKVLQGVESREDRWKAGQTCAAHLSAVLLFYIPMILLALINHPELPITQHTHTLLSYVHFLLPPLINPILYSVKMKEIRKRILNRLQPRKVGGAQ
The essentials:
as §1

The next test concerns the target T7, OR51V1 (Homo sapiens) (UniProt Q9H2C8).
T7 sequence (whole entry): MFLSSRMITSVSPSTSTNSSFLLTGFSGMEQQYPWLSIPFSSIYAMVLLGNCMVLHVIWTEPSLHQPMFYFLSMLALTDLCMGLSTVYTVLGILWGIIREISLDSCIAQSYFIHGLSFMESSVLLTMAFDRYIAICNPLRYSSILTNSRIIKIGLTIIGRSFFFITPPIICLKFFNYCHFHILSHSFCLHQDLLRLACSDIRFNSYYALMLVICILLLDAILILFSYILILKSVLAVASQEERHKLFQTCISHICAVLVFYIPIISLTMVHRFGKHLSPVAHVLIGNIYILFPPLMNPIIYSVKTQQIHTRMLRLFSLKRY
Summed up:
as §1

In a further test the target is T8, OR52A1 (Homo sapiens) (UniProt Q9UKL2).
T8 sequence (whole entry): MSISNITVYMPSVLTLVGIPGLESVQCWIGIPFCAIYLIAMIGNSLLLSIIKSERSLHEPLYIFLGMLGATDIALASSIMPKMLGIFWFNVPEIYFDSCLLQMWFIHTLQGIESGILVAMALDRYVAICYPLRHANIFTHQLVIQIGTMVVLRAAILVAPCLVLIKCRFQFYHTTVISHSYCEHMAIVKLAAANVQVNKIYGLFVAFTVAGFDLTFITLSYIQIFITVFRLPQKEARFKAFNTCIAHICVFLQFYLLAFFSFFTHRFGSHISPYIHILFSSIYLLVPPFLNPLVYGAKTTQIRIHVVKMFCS
Summed up:
as §1

A further test addresses T9, OR51T1 (Homo sapiens) (UniProt Q8NGJ9).
T9 sequence (whole entry): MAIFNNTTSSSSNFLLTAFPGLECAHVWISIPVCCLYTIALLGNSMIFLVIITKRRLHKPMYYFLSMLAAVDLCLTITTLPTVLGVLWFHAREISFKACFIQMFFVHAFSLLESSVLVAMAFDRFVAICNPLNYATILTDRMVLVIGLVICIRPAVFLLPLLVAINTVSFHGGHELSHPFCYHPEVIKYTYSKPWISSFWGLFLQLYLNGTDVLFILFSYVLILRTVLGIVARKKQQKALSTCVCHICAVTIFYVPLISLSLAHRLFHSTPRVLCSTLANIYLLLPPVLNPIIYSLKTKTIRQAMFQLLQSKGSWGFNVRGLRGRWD
Summed up:
as §1

For the next test, the target named is T10, OR52A4P (Homo sapiens) (UniProt A6NMU1).
T10 sequence (whole entry): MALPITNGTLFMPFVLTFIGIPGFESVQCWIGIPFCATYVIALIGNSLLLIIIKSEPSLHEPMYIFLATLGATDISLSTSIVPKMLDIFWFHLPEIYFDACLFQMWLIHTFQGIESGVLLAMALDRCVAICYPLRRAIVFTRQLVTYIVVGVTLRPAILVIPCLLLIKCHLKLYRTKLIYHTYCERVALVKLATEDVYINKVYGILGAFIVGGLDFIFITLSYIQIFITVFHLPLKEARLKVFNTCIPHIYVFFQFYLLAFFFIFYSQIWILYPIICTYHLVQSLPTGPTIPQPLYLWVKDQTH
Summed up:
as §1

For the compound `CCCCCC=O`, the “odorant receptor agonist call” value in the test with OR51L1 (Homo sapiens) was “inactive”.

Take `CCC1OC(C)=C(O)C1=O` (stereo not given): the “odorant receptor agonist call” value with OR51I2 (Homo sapiens), in the test with OR51J1 (Homo sapiens), with OR51L1 (Homo sapiens), with OR51M1 (Homo sapiens), in the test with OR51Q1 (Homo sapiens) and with OR51S1 (Homo sapiens) was “inactive” in each case. The “odorant receptor agonist call” value with OR51V1 (Homo sapiens) and in the test with OR52A1 (Homo sapiens) was “inactive” throughout.

In the case of `CCCCCCCCO`, the “odorant receptor agonist call” value with OR51L1 (Homo sapiens) was “inactive”.

Take `CCC1OC(=O)C(O)=C1C` (stereo not given): the “odorant receptor agonist call” value in the test with OR51I2 (Homo sapiens), in the test with OR51J1 (Homo sapiens), with OR51L1 (Homo sapiens), with OR51M1 (Homo sapiens), with OR51Q1 (Homo sapiens) and in the test with OR51S1 (Homo sapiens) was “inactive” in each case. The “odorant receptor agonist call” value with OR51V1 (Homo sapiens) and in the test with OR52A1 (Homo sapiens) was “inactive” throughout.

In the case of `CCCCCC(S)C(C)CO` (stereo not given), the “odorant receptor agonist call” value with OR51I2 (Homo sapiens), in the test with OR51J1 (Homo sapiens), with OR51L1 (Homo sapiens), in the test with OR51M1 (Homo sapiens), with OR51Q1 (Homo sapiens) and in the test with OR51S1 (Homo sapiens) was “inactive” in each case. In addition, the “odorant receptor agonist call” value with OR51T1 (Homo sapiens), in the test with OR51V1 (Homo sapiens), in the test with OR52A1 (Homo sapiens) and with OR52A4P (Homo sapiens) was “inactive” each time.

On to `CC1CCCCCCCCCCCCC(=O)C1` (stereo not given), for which the “odorant receptor agonist call” value with OR51I2 (Homo sapiens), in the test with OR51J1 (Homo sapiens), with OR51L1 (Homo sapiens), in the test with OR51M1 (Homo sapiens), with OR51Q1 (Homo sapiens) and with OR51S1 (Homo sapiens) was “inactive” throughout. For the same compound, the “odorant receptor agonist call” value with OR51T1 (Homo sapiens), with OR51V1 (Homo sapiens), with OR52A1 (Homo sapiens) and with OR52A4P (Homo sapiens) was “inactive” each time.

Take `CCCCCCCCCS`: the “odorant receptor agonist call” value with OR51L1 (Homo sapiens) was “inactive”.

`CC(CO)CS` (stereo not given): the “odorant receptor agonist call” value in the test with OR51I2 (Homo sapiens), in the test with OR51J1 (Homo sapiens), with OR51L1 (Homo sapiens), with OR51M1 (Homo sapiens), with OR51Q1 (Homo sapiens) and with OR51S1 (Homo sapiens) was “inactive” in each case. For the same compound, the “odorant receptor agonist call” value with OR51T1 (Homo sapiens), with OR51V1 (Homo sapiens), in the test with OR52A1 (Homo sapiens) and with OR52A4P (Homo sapiens) was “inactive” each time.

In the case of `CC(C)=CCCC(C)CCO` (stereo not given), in the test with OR51L1 (Homo sapiens), the “odorant receptor agonist call” value was “inactive”.

In the case of `CCCC(S)CCOC(C)=O` (stereo not given), the “odorant receptor agonist call” value with OR51I2 (Homo sapiens), with OR51J1 (Homo sapiens), with OR51L1 (Homo sapiens), in the test with OR51M1 (Homo sapiens), in the test with OR51Q1 (Homo sapiens) and with OR51S1 (Homo sapiens) was “inactive” in each case. For the same compound, the “odorant receptor agonist call” value with OR51V1 (Homo sapiens) and with OR52A1 (Homo sapiens) was “inactive” each time.

Regarding `CCCCCCC=CCCC=O`, the “odorant receptor agonist call” value in the test with OR51I2 (Homo sapiens), in the test with OR51J1 (Homo sapiens), with OR51L1 (Homo sapiens), with OR51M1 (Homo sapiens), with OR51Q1 (Homo sapiens) and in the test with OR51S1 (Homo sapiens) was “inactive” throughout. Also, the “odorant receptor agonist call” value with OR51T1 (Homo sapiens), in the test with OR51V1 (Homo sapiens) and in the test with OR52A1 (Homo sapiens) was “inactive” each time.

For `CCCCCC1=C(C)CCC1=O`, the “odorant receptor agonist call” value with OR51L1 (Homo sapiens) is “inactive”.

On to `CCCCCO`, for which the “odorant receptor agonist call” value in the test with OR51L1 (Homo sapiens) is “inactive”.

In the case of `CCCCC(S)C(C)CO` (stereo not given), the “odorant receptor agonist call” value with OR51I2 (Homo sapiens), with OR51J1 (Homo sapiens), with OR51L1 (Homo sapiens), with OR51M1 (Homo sapiens), with OR51Q1 (Homo sapiens) and with OR51S1 (Homo sapiens) was “inactive” each time. The “odorant receptor agonist call” value with OR51V1 (Homo sapiens), with OR52A1 (Homo sapiens) and in the test with OR52A4P (Homo sapiens) was “inactive” each time. For the same compound, in the test with OR51T1 (Homo sapiens), the “odorant receptor agonist call” value is “active”.

Regarding `CCCCCCCCC(=O)O`, the “odorant receptor agonist call” value with OR52A1 (Homo sapiens) is “inactive”.
